Nine molecules from ChEMBL document CHEMBL1129736, “Bisphenolic compounds that enhance cell cation transport are found in commercial phenol red” (1996) can be followed below.

Assay [1] has as its system HFF. As to the kind of experiment: Effect of compound on Na+ ion content of HFF (Human foreskin fibroblasts) Cells at 3 ug/mL. The class given is functional.
A short description of assay [2]: K+ / Na+ ratio in HF(Human foreskin fibroblasts) cells. The class given is functional.
Assay [3] deals with HFF. As to the kind of experiment: Effect of compound on K+ ion content of HFF (Human foreskin fibroblasts) Cells at 3 ug/mL. The class given is functional.
Assay [4] has as its system HFF. The experiment in a line: Effect of compound on Na+ ion content of HFF (Human foreskin fibroblasts) Cells at 0.03 ug/mL. The class given is functional. In short, it runs like this: (§1)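 Human foreskin fibroblasts were grown in 6 cm dishes in DMEM with 10% FBS and antibiotics at 37 °C in CO2/air, pH 7.2-7.4, at 5 × 10⁵ to 2 × 10⁶ cells/dish. Medium was swapped for serum-free test solution by four rinses. Incubation was 45 min, or 30 min in expt III, at 37 °C. Dishes were washed six times with iced MgCl2 or MgSO4. Read-out was K⁺ or Na⁺ per dish (10⁸ × mol), mean of duplicate dishes.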

Assay [5] concerns HFF. As to the kind of experiment: Effect of compound on K+ ion content of HFF (Human foreskin fibroblasts) Cells at 0.3 ug/mL. Format: functional. In short, it runs like this: as §1
Assay [6] concerns HFF. As to the kind of experiment: Effect of compound on Na+ ion content of HFF (Human foreskin fibroblasts) Cells at 0.3 ug/mL. Format: functional. In outline: as §1
For assay [7], the system named is HFF. As to the kind of experiment: Effect of compound on K+ ion content of HFF (Human foreskin fibroblasts) Cells at 0.03 ug/mL. Format: functional. In outline:
as §1

Assay [8] relates to HFF. As to the kind of experiment: Effect of compound on K+ ion content of HFF (Human foreskin fibroblasts) Cells at 0.1 ug/mL. The class given is functional. In short, it runs like this:
as §1

Assay [9] deals with HFF. The experiment in a line: Effect of compound on Na+ ion content of HFF (Human foreskin fibroblasts) Cells at 0.1 ug/mL. The class given is functional. In short, it runs like this: as §1
Assay [10] has as its system HFF. As to the kind of experiment: Effect of compound on K+ ion content of HFF (Human foreskin fibroblasts) Cells at 125 ng/mL. Format: functional.
In assay [11] the test system is HFF. The experiment in a line: Effect of compound on K+ ion content of HFF (Human foreskin fibroblasts) Cells at 62.5 ng/mL. The class given is functional. In short, it runs like this: as §1
The test system of assay [12] is HFF. As to the kind of experiment: Effect of compound on Na+ ion content of HFF (Human foreskin fibroblasts) Cells at 125 ng/mL. Format: functional.
Assay [13] deals with HFF. As to the kind of experiment: Effect of compound on Na+ ion content of HFF (Human foreskin fibroblasts) Cells at 15.6 ng/mL. Format: functional. In outline:
as §1

Assay [14] relates to HFF. The experiment in a line: Effect of compound on Na+ ion content of HFF (Human foreskin fibroblasts) Cells at 62.5 ng/mL. Format: functional. In short, it runs like this: as §1
Assay [15] concerns HFF. As to the kind of experiment: Effect of compound on K+ ion content of HFF (Human foreskin fibroblasts) Cells at 31 ng/mL. Format: functional. In short, it runs like this: as §1
For assay [16], the system named is HFF. The experiment in a line: Effect of compound on K+ ion content of HFF (Human foreskin fibroblasts) Cells at 15.6 ng/mL. Format: functional. In outline: as §1
The test system of assay [17] is HFF. The experiment in a line: Effect of compound on Na+ ion content of HFF (Human foreskin fibroblasts) Cells at 31 ng/mL. The class given is functional. In short, it runs like this: as §1
Assay [18] has as its system HFF. The experiment in a line: Effect of compound on Na+ ion content of HFF Cells at 4.8 ug/mL. Format: functional, Homo sapiens.
In assay [19] the test system is HFF. The experiment in a line: Effect of compound on K+ ion content of HFF (Human foreskin fibroblasts) Cells at 4.8 ug/mL. Format: functional.
For assay [20], the system named is HFF. The experiment in a line: Effect of compound on K+ ion content of HFF (Human foreskin fibroblasts) Cells at 30 ng/mL. The class given is functional. In outline:
as §1

Assay [21] relates to HFF. The experiment in a line: Effect of compound on Na+ ion content of HFF (Human foreskin fibroblasts) Cells at 10 ng/mL. The class given is functional. In outline:
as §1

Assay [22] is described as follows: K+ / Na+ ratio in HF(Human foreskin fibroblasts) cells at 100 ng/mL. Format: functional. In short, it runs like this: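 HF cells were in 6 cm dishes at 5 × 10⁵ to 2 × 10⁶ cells/dish. Growth medium was replaced with serum-free test solution by four rapid rinses. Incubation was 45 min at 37 °C in CO2/air. Dishes were rinsed six times with iced 0.1 M MgCl2 and intracellular K⁺ and Na⁺ were assayed. The K⁺/Na⁺ ratio is the mean of duplicate dishes.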

Assay [23] deals with HFF. The experiment in a line: Effect of compound on K+ ion content of HFF (Human foreskin fibroblasts) Cells at 10 ng/mL. The class given is functional. In outline: as §1
Assay [24] relates to HFF. As to the kind of experiment: Effect of compound on K+ ion content of HFF (Human foreskin fibroblasts) Cells at 100 ng/mL. Format: functional. In short, it runs like this:
as §1

Assay [25] deals with HFF. As to the kind of experiment: Effect of compound on Na+ ion content of HFF (Human foreskin fibroblasts) Cells at 30 ng/mL. The class given is functional. In short, it runs like this: as §1
The test system of assay [26] is HFF. As to the kind of experiment: Effect of compound on K+ ion content of HFF (Human foreskin fibroblasts) Cells at 2.4 ug/mL. Format: functional. In short, it runs like this:
as §1

Assay [27] deals with HFF. As to the kind of experiment: Effect of compound on Na+ ion content of HFF (Human foreskin fibroblasts) Cells at 2.4 ug/mL. Format: functional. In outline: as §1
Assay [28] has as its system HFF. The experiment in a line: Effect of compound on K+ ion content of HFF (Human foreskin fibroblasts) Cells at 4.8 ug/mL (Expt III). The class given is functional. In outline: as §1
The subject of assay [29] is HFF. As to the kind of experiment: Effect of compound on Na+ ion content of HFF (Human foreskin fibroblasts) Cells at 4.8 ug/mL (Expt III). Format: functional. In outline:
as §1

In assay [30] the test system is HFF. The experiment in a line: Effect of compound on K+ ion content of HFF (Human foreskin fibroblasts) Cells at 4.8 ug/mL (Expt II). Format: functional. In outline: as §1
Assay [31] deals with HFF. The experiment in a line: Effect of compound on Na+ ion content of HFF (Human foreskin fibroblasts) Cells at 4.8 ug/mL (Expt II). Format: functional. In short, it runs like this: as §1
Assay [32] concerns HFF. As to the kind of experiment: Effect of compound on Na+ ion content of HFF (Human foreskin fibroblasts) Cells at 4.8 ug/mL. Format: functional. In outline:
as §1

Consider `COc1ccc(CCN(C)CCCC(C#N)(c2ccc(OC)c(OC)c2)C(C)C)cc1OC.Oc1ccc(C2(c3ccc(O)cc3)c3ccccc3-c3ccc(O)cc32)cc1` (centres undefined), for which the “Na+ ion content” value in the assay with HFF [1] stood at 2100000000. In addition, the K+/Na+ ratio in assay [2] is 0.71. Moreover, the K+ Ion content in the assay with HFF [3] is 150 nmol/dish.
On to `Oc1ccc(C2(c3ccc(O)cc3)c3ccccc3-c3ccc(O)cc32)cc1`, for which the “Na+ ion content” value is on record as 3900000000 in the assay on HFF [1], 350000000 in the assay on HFF [4], 3500000000 in the assay with HFF [6] and 2400000000 with HFF [9]. Also, the K+ Ion content in the assay with HFF [3] turned out to be 55 nmol/dish; with HFF [5] it was 38 nmol/dish; with HFF [7], 280 nmol/dish; with HFF [8] it was 870000000.
In the case of `Oc1ccc(C2(c3ccc(O)cc3)c3ccccc3-c3cc(O)ccc32)cc1`, the “K+ Ion content” value with HFF [10] was 520000000; with HFF [11], 100 nmol/dish; in the assay on HFF [15], 270 nmol/dish; in the assay on HFF [16], 3e+09. For the same molecule, the “Na+ ion content” value in the assay with HFF [12] worked out at 3800000000; in the assay on HFF [13] it was 800000000; in the assay with HFF [14], 290 nmol/dish; in the assay on HFF [17] it was 1200000000.
For the molecule `COc1ccc(CCN(C)CCCC(C#N)(c2ccc(OC)c(OC)c2)C(C)C)cc1OC.Oc1ccc(C2(c3ccc(O)cc3)c3ccccc3Oc3ccccc32)cc1` (centres undefined), the K+/Na+ ratio in [2] was 3.4. In addition, in the assay with HFF [18], the “Na+ ion content” value is recorded as 1100000000. The molecule further returned a K+ Ion content in the assay with HFF [19] of 370 nmol/dish.
Regarding `Oc1ccc(C2(c3ccc(O)cc3)c3ccccc3-c3c(O)cccc32)cc1`, the K+ Ion content came out at 240 nmol/dish in the assay on HFF [20], 300 nmol/dish in the assay with HFF [23] and 67 nmol/dish in the assay with HFF [24]. Besides, the Na+ ion content turned out to be 1.1e+09 in the assay on HFF [4], 710000000 in the assay on HFF [21] and 110 nmol/dish in the assay with HFF [25]. Besides, the K+/Na+ ratio in assay [22] was 0.29.
For `C=C[C@H]1CN2CC[C@H]1C[C@H]2[C@H](O)c1ccnc2ccc(OC)cc12.Oc1ccc(C2(c3ccc(O)cc3)c3ccccc3-c3cc(O)ccc32)cc1`, in the assay with HFF [10], the “K+ Ion content” value came out at 2000000000. For the same molecule, in [2], the K+/Na+ ratio is 0.91. In the assay on HFF [12], the “Na+ ion content” value came out at 2200000000.
For `COc1ccc(CCN(C)CCCC(C#N)(c2ccc(OC)c(OC)c2)C(C)C)cc1OC.Oc1ccc(C2(c3ccc(O)cc3)c3ccccc3-c3cc(O)ccc32)cc1` (centres undefined) the same measures were 2000000000, 1.3 and 1600000000.
With `Oc1ccc(C2(c3ccc(O)cc3)c3ccccc3Oc3ccccc32)cc1`, the K+ Ion content in the assay with HFF [26] is 340 nmol/dish; in the assay on HFF [28], 25 nmol/dish; in the assay with HFF [30], 240 nmol/dish. For the same molecule, the Na+ ion content in the assay with HFF [27] was 190 nmol/dish; in the assay on HFF [29], 290 nmol/dish; in the assay with HFF [31] it was 270 nmol/dish.
On to `C=C[C@H]1CN2CC[C@H]1C[C@H]2[C@H](O)c1ccnc2ccc(OC)cc12.Oc1ccc(C2(c3ccc(O)cc3)c3ccccc3Oc3ccccc32)cc1`, for which, in [2], the K+/Na+ ratio was determined as 2.3. Besides, the “Na+ ion content” value in the assay with HFF [32] worked out at 1200000000. Moreover, the K+ Ion content in the assay with HFF [19] turned out to be 270 nmol/dish.
